Here are results for five compounds from ChEMBL document CHEMBL1177726, “Amphiphilic amide nitrones: a new class of protective agents acting as modifiers of mitochondrial metabolism” (J Med Chem, 2010).

The species entered for data set [1] is Rattus norvegicus. Description: Induction of Electron transport protein complex 1 in Sprague-Dawley rat cortical mitochondria assessed as reduction of ferric cyanide at 10 uM after 30 mins. In short, it runs like this: (§1)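 Submitochondrial particles from rat cortical mitochondria were preincubated 30 min with nitrone (10 μM), dopamine, or both. Ferricyanide reduction was then followed from the 440 minus 490 nm difference in the presence of antimycin A and azide at 37.5 C, as a read-out of iron-sulfur cluster N2 activity. Activity is given as nmol/mg protein/min, mean ± SEM, N = 10.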

The species entered for data set [2] is Rattus norvegicus. The data set is described as follows: Inhibition of rotenone-induced electron leakage in Sprague-Dawley rat forebrain mitochondria assessed as NBT reduction at 0.8 uM after 30 mins. It is filed as functional. In short, it runs like this: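 Forebrain mitochondria from 3-month-old rats, in Tris-KCl phosphate medium at pH 7.4, respired on 6 mM glutamate and 6 mM malate at 37.5 C with nitrone for 30 min. NBT reduction was run with 3 μM rotenone and 3 mM azide, and the formazan was then extracted and measured. Mean ± SEM of at least four independent preparations.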

Data set [3] relates to Rotifers. Description: Inhibition of water soluble peroxide formation in Rotifers cultures. It is filed as functional, organism-based. The note with it: Rotifera; TDE = time-dependent effect.
The species entered for data set [4] is Rattus norvegicus. Description: Inhibition of water soluble peroxide formation in Sprague-Dawley rat forebrain mitochondria at 0.8 uM after 30 mins by FOX assay. It is filed as functional. In short, it runs like this: (§2)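 Rat forebrain mitochondria respired on 6 mM glutamate/malate with nitrone at 37.5 C for 30 min, then were put on ice and homogenized in H2SO4. The supernatant was mixed with FeSO4, xylenol orange and sorbitol at 0.07 M H2SO4, held 30 min at 25 C in the dark, and read at 570 nm. Mean ± SEM of at least four independent preparations.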

The species entered for data set [5] is Rattus norvegicus. Description: Inhibition of water soluble peroxide formation in Sprague-Dawley rat forebrain mitochondria at 0.4 uM after 30 mins by FOX assay. It is filed as functional. In a few lines:
as §2

In data set [6] the test system is Rotifers. Description: Protection against doxorubicin-induced toxicity in Rotifers assessed as viability at 10 uM after 24 hrs. It is filed as functional, Rotifera. In short, it runs like this:
(§3)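 Individually housed Philodina rotifers were exposed for 24 h to H2O2 or doxorubicin (200 μM), with nitrone (10 μM) added at the same time. Read-out was % viable animals. Vehicle controls came from the same stock culture and were run in parallel. Mean ± SEM, N = 10; ANOVA with Bonferroni t test.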

In data set [7] the test system is Rotifers. The data set is described as follows: Protection against hydrogen peroxide-induced toxicity in Rotifers assessed as viability at 10 uM after 24 hrs. It is filed as functional, Rotifera. In a few lines: as §3
A short description of data set [8]: Inhibition of doxorubicin-induced cell death in Sprague-Dawley rat primary mixed cortical cells at 10 uM after 24 hrs by trypan blue absorbance assay. It is filed as functional. In a few lines: (§4)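 Mixed cortical cultures from E15 rat embryos were exposed for 24 h to H2O2, peroxynitrite or doxorubicin (200 μM), with nitrone (10 μM) added at the same time. Cell death was measured by trypan blue absorbance at 590 nm and expressed as % inhibition. Mean ± SEM, N = 10; ANOVA with Bonferroni t test against vehicle.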

A short description of data set [9]: Inhibition of peroxynitrite-induced cell death in Sprague-Dawley rat primary mixed cortical cells at 10 uM after 24 hrs by trypan blue absorbance assay. It is filed as functional. In a few lines:
as §4

Data set [10] is described as follows: Inhibition of hydrogen peroxide-induced cell death in Sprague-Dawley rat primary mixed cortical cells at 10 uM after 24 hrs by trypan blue absorbance assay. It is filed as functional. In short, it runs like this:
as §4

Data set [11] can be described thus: Solubility in water. It is filed as physicochemical.
Data set [12] is filed under the species Rattus norvegicus. Description: Induction of Electron transport protein complex 1 in Sprague-Dawley rat cortical mitochondria assessed as reduction of ferric cyanide at 10 uM after 30 mins in presence of EPBNAH.
The species named for data set [13] is Rattus norvegicus. The data set is described as follows: Induction of Electron transport protein complex 1 in Sprague-Dawley rat cortical mitochondria assessed as reduction of ferric cyanide at 10 uM after 30 mins in presence of dopamine. In a few lines: as §1
The species entered for data set [14] is Rattus norvegicus. The data set is described as follows: Restoration of FCCP-induced decrease of mitochondrial membrane potential in Sprague-Dawley rat forebrain mitochondria at 0.8 uM treated 15 mins before FCCP challenge measured after 30 mins by rhodamine 123 fluorescence assay. It is filed as functional. In short, it runs like this:
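Rat forebrain mitochondria respired on 6 mM glutamate/malate at 37.5 C with nitrone. FCCP (0.2 μM) was added at 15 min to partly collapse the potential, and rhodamine 123 fluorescence quenching was recorded directly at 30 min. Potential was calculated by the Scaduto and Grotyohann method. Mean ± SEM of at least four preparations.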

A short description of data set [15]: Antioxidant activity assessed as reduction of ABTS radical measured for 30 mins. It is filed as functional. In short, it runs like this: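 ABTS cation radical at 105 μM final, test compound at 0.5 mM final, DMSO vehicle at 2.5% final in controls. The reaction is started by adding the nitrone, and loss of radical is followed at 420 nm every minute for 30 min. Results are reduced ABTS•+ per 30 min as mean ± SEM, N = 10, compared with vehicle by ANOVA with Bonferroni t test.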

A short description of data set [16]: Antioxidant activity assessed as ABTS radical scavenging activity assessed as burstlike formation of intensely green colored ABTS radical measured for 30 mins. It is filed as functional. In short, it runs like this: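 Fenton-initiated ABTS cation radical formation: water, ABTS (1 mM stock), FeSO4 (0.5 mM stock), test compound (1 mM stock in DMSO), reaction started with H2O2 (10 mM stock). Absorbance read at 420 nm every minute over 30 min. Controls got DMSO vehicle, 10% final. Scavenging is seen as suppression of time-dependent radical formation.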

Data set [17] can be described thus: Lipophilicity, log K in methanol-water mixture by HPLC. It is filed as physicochemical. In a few lines:
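Nitrones in methanol (1.0 mg/mL) were run by reverse-phase C18 HPLC, eluted with MeOH/water from 9:1 to 7:3 v/v at 0.8 mL/min. Retention values were extrapolated to 100% aqueous to give log k'W.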

A short description of data set [18]: Critical micellar concentration of the compound. It is filed as physicochemical. In short, it runs like this:
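Nitrone solutions in ultrapure water were measured at 25 C by the Wilhelmy plate method with a tensiometer. The cmc was taken as the breakpoint of the plot of surface tension against log concentration.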

Molecules are shown by their SMILES. ≈ marks a conversion by molar mass, not a printed value. Calls of active or inactive are those of the source. No cut-off for these calls is given here.

For orientation: inhibition means the relative decrease from the control value, in per cent. As a reminder, the solubility is how much of the substance goes into solution per volume. Lower therefore signals little dissolved substance. For `CCCCCCCC(=O)NCC(C)(C)/[N+]([O-])=C/c1ccc(CNC(=O)[C@H](O)[C@H](O)[C@H](O[C@@H]2O[C@H](CO)[C@H](O)[C@H](O)[C@H]2O)[C@@H](O)CO)cc1`, the Activity in the data set filed under Rattus norvegicus [1] came out at 116 nmol/mg/min; in the data set with Rotifers [6], 85.8%; in the data set with Rotifers [7], 83%; in the data set listed under Rattus norvegicus [12], 19 nmol/mg/min; in the data set filed under Rattus norvegicus [13], 79 nmol/mg/min. Also, the inhibition result in the data set listed under Rattus norvegicus [2] is “Active”. The inhibition result in the data set with Rotifers [3] was “tde”; in the data set filed under Rattus norvegicus [4] it was 20%; in the data set filed under Rattus norvegicus [5] it was 10%. For the same compound, the inhibition at 10 µM worked out at 82% in data set [8], 61% in [9] and 81% in data set [10]. Moreover, the concentration in solution in [11] (solubility) was 515 mg/mL (≈ 749 mM).
With `CCCCCCCC(=O)NCc1ccc(/C=[N+](\[O-])C(C)(C)CNC(=O)[C@H](O)[C@H](O)[C@H](O[C@@H]2O[C@H](CO)[C@H](O)[C@H](O)[C@H]2O)[C@@H](O)CO)cc1`, the Activity in the data set filed under Rattus norvegicus [1] came out at 124 nmol/mg/min; with Rotifers [6], 96.5%; in the data set with Rotifers [7], 87.6%; in [15] it was 49.1 nmol; in [16], 96.8 nmol; in the data set filed under Rattus norvegicus [12] it was 31 nmol/mg/min. In addition, in the data set listed under Rattus norvegicus [13], the Activity amounted to 110 nmol/mg/min. The outcome in the data set listed under Rattus norvegicus [14] was Active. In addition, the inhibition entry in the data set listed under Rattus norvegicus [2] is “Active”. Besides, the inhibition result in the data set on Rotifers [3] is “tde”; in the data set filed under Rattus norvegicus [4] it was 80%. Also, the inhibition at 10 µM in [8] came to 93%; in [9] it was 90.1%; in data set [10], 93%. For the same compound, the logKw in data set [17] was 2.86. This compound also had a solubility in [11] of 530 mg/mL (≈ 771 mM).
For `CC(C)(C)/[N+]([O-])=C/c1ccccc1`, the Activity in the data set filed under Rattus norvegicus [1] came to 107 nmol/mg/min; with Rotifers [6] it was 18.7%; in the data set with Rotifers [7], 25.6%; in the data set listed under Rattus norvegicus [12], 13 nmol/mg/min; in the data set listed under Rattus norvegicus [13], 60 nmol/mg/min. Further, the inhibition at 10 µM in [8] was 24.2%; in data set [9], 20.6%; in data set [10] it was 25%. Also, in data set [17], the logKw is recorded as 1.62.
In the case of `CC(C)(CNC(=O)CCC(F)(F)C(F)(F)C(F)(F)C(F)(F)C(F)(F)C(F)(F)F)/[N+]([O-])=C/c1ccc(CNC(=O)[C@H](O)[C@H](O)[C@H](O[C@@H]2O[C@H](CO)[C@H](O)[C@H](O)[C@H]2O)[C@@H](O)CO)cc1`, the Activity in the data set on Rotifers [6] came to 30.6%; in the data set with Rotifers [7], 40.6%. For the same compound, the inhibition at 10 µM came out at 34.9% in data set [8], 40.1% in data set [9] and 63.4% in [10]. The same compound came in with a CMC in [18] of 0.213 mM.
Turning to `CC(C)(CNC(=O)[C@H](O)[C@H](O)[C@H](O[C@@H]1O[C@H](CO)[C@H](O)[C@H](O)[C@H]1O)[C@@H](O)CO)/[N+]([O-])=C/c1ccc(CNC(=O)CCC(F)(F)C(F)(F)C(F)(F)C(F)(F)C(F)(F)C(F)(F)F)cc1`, the Activity with Rotifers [6] is 46.7%; in the data set on Rotifers [7], 30.1%; in data set [15], 42.6 nmol; in [16], 90.7 nmol. The figures for the inhibition at 10 µM in data set [8], in [9] and in data set [10] were 32.8%, 30.3% and 42.6%, respectively. In data set [18], this compound came in with a CMC of 0.18 mM. Moreover, the logKw in data set [17] worked out at 4.71. The compound further displayed a solubility in data set [11] of 270 mg/mL (≈ 289 mM).
